# Screens (PubChem BioAssay)
# A selection: hits, their analogues and other compounds. The true share with any hit is near 1.7%.
# SUMO1 PPI mod: alters human SUMO1 binding to SIM partners; P63165; SUMO1 binding to a labelled peptide, TR-FRET, 1 h; inhibition, % at 20 µM; 0.33% of 360,000 active; in the data active = inhibition above about 37%
# Target sequence (P63165 whole entry, looked up): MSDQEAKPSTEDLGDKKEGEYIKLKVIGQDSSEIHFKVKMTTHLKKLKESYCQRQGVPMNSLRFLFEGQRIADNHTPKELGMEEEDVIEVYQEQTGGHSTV
# Scp1 inh: Scp-1 (human) phosphatase inhibition; Q9GZU7; Recombinant Scp1, phosphopeptide, malachite green phosphate absorbance; inhibition, % at 20 µM; 0.88% of 340,000 active;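 active = inhibition above about 50% at 20 µM, limit read from the data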;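 also: plate controls were DMSO wells with enzyme for no effect and wells lacking enzyme for full effect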
# Target sequence (Q9GZU7 76-261 limits assumed): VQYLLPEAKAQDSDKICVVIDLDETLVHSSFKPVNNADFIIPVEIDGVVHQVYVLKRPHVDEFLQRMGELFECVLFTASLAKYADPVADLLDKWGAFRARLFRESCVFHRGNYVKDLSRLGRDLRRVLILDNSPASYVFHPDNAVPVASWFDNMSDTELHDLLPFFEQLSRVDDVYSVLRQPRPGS
#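 Assay system: SCP-1 catalytic fragment, aa 76-261 | Buffer or medium: Tris acetate buffer pH 5.5 with MgCl2 and Tween-20 | Compound: One concentration, 20 µM, with 1.0% DMSO | Also added: Phospho 17-mer peptide substrate | Signal: Absorbance at 630 nm | Incubation: 45 min enzyme reaction at room temperature | Measure: % inhibition of SCP-1 phosphate liberation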
# DNMT1 inh: blocks human DNA methyltransferase DNMT1. P26358. DNMT1 molecular beacon, Hinp1I cleavage, fluorescence. inhibition (reported as % activation of signal), % at 10 µM. 0.83% of 360,000 active; in the data active = inhibition above about 50%
# LMPTP inh: LMPTP (human) inhibition. P24666. recombinant LMPTP-A, OMFP fluorogenic substrate, fluorescence intensity. 0.22% of 360,000 active. AID 651560. inhibition, % at 20 µM;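 active = compounds that cut the enzyme signal by at least half of the control window in the single-dose screen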;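 also: plate controls were DMSO wells with enzyme plus substrate for no effect and substrate without enzyme for full effect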
# Target sequence (P24666 whole entry, looked up): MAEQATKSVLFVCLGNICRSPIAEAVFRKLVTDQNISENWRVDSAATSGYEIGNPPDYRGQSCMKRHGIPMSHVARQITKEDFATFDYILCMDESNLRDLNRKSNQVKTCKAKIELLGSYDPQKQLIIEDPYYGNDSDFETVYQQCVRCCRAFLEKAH
#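 Test system – LMPTP-A enzyme · Amount – LMPTP-A at 0.625 nM final in the reaction · Buffer or medium – Bis-Tris pH 6.0, DTT, detergent · Reagent – OMFP 400 µM · Doses – single 20 µM dose · Schedule – reaction 50 min, room temperature, dark · Detection – fluorescence intensity of OMFP turnover product · Evaluation – percent inhibition versus substrate-only and uninhibited controls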
# STEP block: inhibitors of human striatal-enriched phosphatase STEP; recombinant STEP, OMFP fluorogenic substrate, fluorescence; inhibition, % at 20 µM; AID 588621; P54829; 0.25% of 360,000 active;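 active = inhibition at 20 µM, scaled per plate between control wells, above about 37%, limit read from the data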;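 also: 0% = DMSO with enzyme and substrate and 100% = substrate only without enzyme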
#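 Measure: Control-normalized % inhibition with plate pattern correction | Test system: STEP phosphatase, cell-free reaction | Medium: pH 6.0 Bis-Tris with DTT and Tween 20 | Technique: Fluorescence, 480/540 nm | Times: Reaction 20 min, ambient temperature | Doses: Single compound dose of 20 µM, 1% DMSO final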
# Scp1 confirm: confirmation of human Scp-1 phosphatase inhibitors; shares compounds with Scp1 inh; recombinant SCP-1 catalytic domain, phosphate release, malachite green absorbance; 61% of 2,500 active; inhibition, % at 20 µM;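 also: plate controls were DMSO with enzyme for no effect and buffer wells lacking enzyme for full effect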
# MG interference: counter-screen for Scp-1 inhibitors: colorimetric interference; Colorimetric interference counterscreen, malachite green absorbance 630 nm; 2,500 tested, under 10 active; apparent inhibition (interference), % at 20 µM; shares compounds with Scp1 inh;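 also: compounds added after enzyme reaction finished so only phosphate colour detection is probed; plate controls were DMSO wells with completed Scp-1 reaction for no effect and substrate wells lacking enzyme for full effect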
# Scp-1 Tm shift: binds human Scp-1, shifting its melting temperature. shares compounds with Scp1 inh. Recombinant SCP1, Sypro Orange thermal shift Tm. thermal shift relative to vanadate control, % at 40 µM. 25% of 1,500 active. AID 540329;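 active = substances whose mean melting-temperature shift, as a percentage of the reference inhibitor's shift, reaches about 5.3%, limit read from the data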;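 also: 0% = Tm of DMSO wells and 100% = Tm with sodium orthovanadate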
# DNMT1 confirm: confirmation of human DNMT1 inhibitors. shares compounds with DNMT1 inh. DNMT1 molecular beacon HinP1I cleavage, fluorescence. inhibition, % at 10 µM. 8% of 2,300 active. AID 602385;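 active = average inhibition of at least 30% in the single-concentration confirmation test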
# Beacon interf: counter-screen for DNMT1 inhibitors: spectral interference; shares compounds with DNMT1 inh; DNMT1 molecular beacon spectral interference counterscreen, fluorescence 485/520; activation (fluorescence interference), % at 10 µM; 1% of 2,300 active; AID 602387;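 active = activation of at least 30% at 10 µM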;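 also: DNMT1 catalytic domain with a HinP1I cleavage step and a FAM/dabcyl DNA beacon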
# Numbers without * were called inactive; · = no result given.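 The calls were made as follows, unless noted: active = inhibition of at least 30% at 20 µM; inactive = the rest.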
SMILES,SUMO1 PPI mod,Scp1 inh,DNMT1 inh,LMPTP inh,STEP block,Scp1 confirm,MG interference,Scp-1 Tm shift,DNMT1 confirm,Beacon interf
C[C@@H]1CN([C@@H](C)CO)C(=O)c2cccc(NS(C)(=O)=O)c2O[C@H]1CN(C)Cc1ccc(Oc2ccccc2)cc1,-1,2,-9,-1,-1,·,·,·,·,·
C=C1CCC2C(C)(C(=O)O)CCCC2(C)C1CCC(CO)CCO (centres undefined),2,·,1,-1,-2,·,·,·,·,·
CC1=NOC(=O)/C1=C\c1ccc(-c2ccc(Cl)c(C(=O)O)c2)o1,18,67*,82*,4,34,58*,-18,2,9,0
O=C1NC(=S)NC1=Cc1ccco1,8,59*,53*,14,9,54*,-4,2,5,2
CCc1nn2c(=O)cc(COc3ccc(NC(=O)c4ccco4)cc3)nc2s1,4,8,1,1,-2,·,·,·,·,·
CCN(CC)CCCNC(=O)c1cc(Nc2ccc(OC)cc2)nc2ccccc12,-12,-9,0,1,0,·,·,·,·,·
O=C(NCc1ccc(F)cc1)c1c2c(nc3ccccc13)CCC2,8,52*,57*,6,5,60*,-11,12*,14,4
Cc1oc(-c2cccs2)nc1CN1CCN(C(C)C)C(CCO)C1 (centres undefined),1,-7,-1,0,-2,·,·,·,·,·
Brc1ccc(-c2nn3c(-c4ccco4)nnc3s2)o1,18,52*,84*,10,17,22,-16,·,3,4
CCOC(=O)C1=C(COC(=O)/C=C/c2ccco2)NC(=O)NC1C (centres undefined),12,66*,72*,7,31,55*,-6,-7,7,-3
CCOCCCNC(=O)C1CC(=O)N(CCc2ccccc2)C1 (centres undefined),2,-13,2,-1,1,·,·,·,·,·
Cn1c(SCC(=O)NC(=O)NCc2ccco2)nnc1-c1ccccc1,9,92*,86*,46,7,62*,-17,-13,1,2
CCOc1ccc(C(=O)NNC(=O)CN2C(=O)C3CC=CCC3C2=O)cc1OC (centres undefined),1,-5,3,-1,-2,·,·,·,·,·
CN(c1cccc(NC(=O)c2ccc(N(C)S(=O)(=O)c3ccccc3)cc2)c1)S(C)(=O)=O,-3,-15,-8,1,0,·,·,·,·,·
O=C(Cc1ccc(Cl)cc1)Nc1ccc(Br)cc1,0,-4,1,1,-2,·,·,·,·,·
CC(=O)c1c(C)oc(C)c1CSCc1ccc(C(=O)O)o1,8,65*,78*,19,11,56*,-15,-2,6,3
CSc1ccc(NC(=O)CSc2nc3[nH]c(=O)cc(O)c3s2)cc1,12,71*,52*,48,10,40*,-21,14*,2,-2
COc1ccc2[nH]c(=O)cc(C(=O)O)c2c1,6,69*,58*,0,2,73*,-10,-4,8,6
COc1ccccc1/C=c1\sc2nc(-c3ccco3)nn2c1=O,26,69*,106*,13,4,72*,-9,7.8*,4,2
CCc1ccc(OCCSc2nc3ccccc3n2CC(=O)O)cc1,7,3,1,0,2,·,·,·,·,·
O=C(CNC(=O)c1cccc(OC(F)F)c1)OCc1cc(=O)n2cc(Br)ccc2n1,-19,61*,108*,11,0,58*,-10,3,3,6
